This note sets out measurements from ChEMBL document CHEMBL5532717, “Facile Halogenation of Antimicrobial Peptides As Demonstrated by Producing Bromotryptophan-Labeled Nisin Variants with Enhanced Antimicrobial Activity” (2024).

In brackets after ≈: the same amount, converted by molar mass. Activity calls are given as the source filed them. The calls are words filed in the database; no cut-off is given here. Some results are limits rather than exact numbers.

Experiment [1] relates to Staphylococcus aureus. As to the kind of experiment: Antibacterial activity against methicillin-resistant Staphylococcus aureus LMG15975 assessed as reduction in bacterial growth by broth microdilution method. It is filed as functional. The procedure, abridged:
(§1)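 Broth microdilution per standard guidelines; inoculum about 5 × 10^5 CFU/mL. Incubated overnight at 37 °C. MIC taken as lowest concentration with no visible growth.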
(In broth dilution the organism is exposed to a series of concentrations in liquid medium.)

In experiment [2] the test system is Bacillus cereus. Kind of experiment: Antibacterial activity against Bacillus cereus CH-85 assessed as reduction in bacterial growth by broth microdilution method. The experiment is classed as functional. Put shortly: (§2)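 Broth microdilution MIC: inoculum adjusted to approximately 5 × 10^5 CFU/mL. Plates incubated overnight at 37 °C, or at 30 °C for L. lactis. MIC taken as the lowest concentration with no visible growth.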

In experiment [3] the test system is Enterococcus faecalis. Kind of experiment: Antibacterial activity against vancomycin-reistant Enterococcus faecalis LMG16216 assessed as reduction in bacterial growth by broth microdilution method. The experiment is classed as functional. The procedure, abridged: as §2
Experiment [4] concerns Staphylococcus aureus. As to the kind of experiment: Antibacterial activity against Staphylococcus aureus LMG10147 assessed as reduction in bacterial growth by broth microdilution method. The experiment is classed as functional. The procedure, abridged: as §2
Experiment [5] relates to Enterococcus faecium. As to the kind of experiment: Antibacterial activity against vancomycin-resistant Enterococcus faecium LMG16003 assessed as reduction in bacterial growth by broth microdilution method. The experiment is classed as functional. Put shortly:
as §1

Experiment [6] has as its system Lactococcus lactis. As to the kind of experiment: Antibacterial activity against Lactococcus lactis MG1363 assessed as reduction in bacterial growth by broth microdilution method. It is filed as functional. Put shortly:
as §2

Experiment [7] concerns Bacillus cereus. Kind of experiment: Bactericidal activity against Bacillus cereus CH-85 assessed as bacterial cell killing at 15 microg/ml measured for 3 hrs by time-kill assay. It is filed as functional. The note with it: dose 15.0 µg/ml. The procedure, abridged: (§3)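 B. cereus CH-85 overnight culture diluted 50-fold in LB and grown at 37 °C with aeration to OD600 0.5, then adjusted to 5 × 10^5 cells/mL. Cells exposed to peptide at several concentrations in tubes at 37 °C, 180 rpm; untreated cells as negative control. Aliquots taken at time points, 10-fold serially diluted and plated on LB agar, incubated overnight at 37 °C, CFU/mL counted; triplicate.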

Experiment [8] deals with Bacillus cereus. As to the kind of experiment: Bactericidal activity against Bacillus cereus CH-85 at 15 microg/ml measured for 3 hrs by time-kill assay. It is filed as functional, organism-based. Conditions: dose 15.0 µg/ml. The procedure, abridged: as §3
For experiment [9], the system named is Bacillus cereus. As to the kind of experiment: Bactericidal activity against Bacillus cereus CH-85 incubated overnight in presence of lipid II by spot-on-lawn assay. The experiment is classed as functional, organism-based. Put shortly:
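B. cereus CH-85 lawn: 0.1% (v/v) overnight-culture inoculum mixed into 1.5% (w/v) LB agar at 45 °C and poured. 5 μL of peptide spotted and dried. Purified lipid II (2 μL) then spotted at the edge of the inhibition halo. Plate incubated overnight at 37 °C and read for lipid II binding.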

What is called MIC is the least concentration at which growth counts as inhibited. As for `N[C@@H](Cc1c[nH]c2ccccc12)C(=O)O` [TRYPTOPHAN], the minimum inhibitory concentration (MIC) in experiment [1] is 6.25 µg/mL (≈ 30.6 µM); in [2] it was 6.25 µg/mL (≈ 30.6 µM); in experiment [3], 12.5 µg/mL (≈ 61.2 µM); in [4] it was 6.25 µg/mL (≈ 30.6 µM); in [5], 3.13 µg/mL (≈ 15.3 µM); in experiment [6] it was 0.04 µg/mL (≈ 0.196 µM).

With `N[C@@H](Cc1c[nH]c2ccc(Br)cc12)C(=O)O`, the MIC in experiment [1] worked out at 3.13 µg/mL (≈ 11.1 µM); in experiment [2], 3.13 µg/mL (≈ 11.1 µM); in experiment [3], 12.5 µg/mL (≈ 44.2 µM); in experiment [4], 6.25 µg/mL (≈ 22.1 µM); in experiment [5], 3.13 µg/mL (≈ 11.1 µM); in experiment [6], 0.04 µg/mL (≈ 0.141 µM). The result in [7] and in experiment [8] was Active. Also, the result in experiment [9] was inactive.

For `N[C@@H](Cc1c[nH]c2cc(Br)ccc12)C(=O)O`, the minimal inhibitory concentration (MIC) in experiment [1] came out at 6.25 µg/mL (≈ 22.1 µM); in experiment [2], 6.25 µg/mL (≈ 22.1 µM); in [3] it was 25 µg/mL (≈ 88.3 µM); in experiment [4], 12.5 µg/mL (≈ 44.2 µM); in experiment [5] it was 3.13 µg/mL (≈ 11.1 µM); in experiment [6], 0.08 µg/mL (≈ 0.283 µM).

In the case of `CCCCCCCCCC(=O)N[C@@H](Cc1c[nH]c2ccccc12)C(=O)N[C@H](CC(N)=O)C(=O)N[C@@H](CC(=O)O)C(=O)N[C@@H]1C(=O)NCC(=O)N[C@@H](CCCN)C(=O)N[C@@H](CC(=O)O)C(=O)N[C@H](C)C(=O)N[C@@H](CC(=O)O)C(=O)NCC(=O)N[C@H](CO)C(=O)N[C@@H]([C@H](C)CC(=O)O)C(=O)N[C@@H](CC(=O)c2ccccc2N)C(=O)O[C@@H]1C`, the outcome in experiment [9] was Active.

With `N[C@@H](Cc1c[nH]c2ccc(O)cc12)C(=O)O` [OXITRIPTAN], the MIC was over 12.5 µg/mL in experiment [1]; 6.25 µg/mL (≈ 28.4 µM) in experiment [2]; 12.5 µg/mL (≈ 56.8 µM) in experiment [3]; 12.5 µg/mL (≈ 56.8 µM) in [4]; 6.25 µg/mL (≈ 28.4 µM) in experiment [5]; 0.08 µg/mL (≈ 0.363 µM) in experiment [6].
